Test results reported in ChEMBL document CHEMBL1177643, “Synthesis, DNA-binding ability and anticancer activity of benzothiazole/benzoxazole-pyrrolo[2,1-c][1,4]benzodiazepine conjugates” (Bioorg Med Chem, 2010).
“And” between values parts separate entries of the source, which are not always exact repeats. Equal entries are not always repeated.

What was measured:
[1] = tested on: Calf thymus DNA; assay: Binding affinity to calf thymus duplex-form DNA assessed as cleavage of pBR322 after 16 hrs by restriction endonuclease digestion assay in presence of BamHI; assay type: nucleic-acid assay; settings: Bos taurus
How it was run: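 pBR322 DNA (500 ng) preincubated with compound (5–30 μM) 16 h at 37 °C, then digested with BamHI (20 U) 1 h at 37 °C. Products run on 1% agarose in Tris–acetate EDTA, 80 V, 2 h. Read-out was ethidium bromide staining under UV, with an undigested and a fully digested control.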

[2] = tested on: UACC-257; assay: Growth inhibition of human UACC257 cells after 48 hrs by sulforhodamine B assay; assay type: functional; settings: UACC-257, 48 h
How it was run: (§1)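 Panel of 60 human cancer cell lines; for each compound, dose–response curves per cell line measured at a minimum of five concentrations at 10-fold dilutions. Cells exposed continuously to drug for 48 h, and growth was read out by sulforhodamine B staining.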

[3] = tested on: NCI-H226; assay: Growth inhibition of human NCI-H226 cells after 48 hrs by sulforhodamine B assay; assay type: functional; settings: NCI-H226, 48 h; how it was run: as §1
[4] = tested on: UACC-62; assay: Growth inhibition of human UACC62 cells after 48 hrs by sulforhodamine B assay; assay type: functional; settings: UACC-62, 48 h; how it was run: as §1
[5] = tested on: HT-29; assay: Antitumor activity against human HT-29 cells xenografted in SCID mouse assessed as reduction tumor volume at 30 mg/kg, ip measured on day 9; assay type: functional; settings: route intraperitoneal
How it was run: (§2)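 HT29 xenografts in scid mice; dosing ip on days 1, 5 and 9 (q4d), 5 or 10 mg/kg per dose (total 15 or 30 mg/kg); vehicle control group. Tumour volume, body weight and toxicity followed for 35 days. Relative tumour volume = volume on given day / volume on day 1; T/C = mean RTV treated / mean RTV control.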

[6] = tested on: A-375; assay: Induction of apoptosis in human A375 cells at 2 uM; assay type: functional, cell-based
How it was run: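 A375 melanoma cells (5 × 10⁵ per 60 mm dish) grown 24 h, then exposed to 2 μM compound (final) for 24 h; DMSO-treated cells as control. Cells harvested with trypsin–EDTA, fixed in ice-cold 70% ethanol, treated with RNase A, and stained with propidium iodide. DNA content of 20,000 events read by flow cytometry; sub-G1 (G0) area taken as apoptotic.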

[7] = tested on: A-375; assay: Cell cycle arrest in human A375 cells assessed as accumulation at G2/M phase at 1 uM after 24 hrs using propidium iodide staining by flow cytometry; assay type: functional
How it was run: (§3)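 A375 cells (5×10^5) grown 24 h, then exposed to compound 24 h (DMSO control). Trypsin–EDTA harvest, fixed in ice-cold 70% ethanol at 4 °C 30 min, RNase A 37 °C 30 min, propidium iodide staining. DNA content measured by flow cytometry on 20,000 events, gated as sub-G1/G0, G1, S and G2/M.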

[8] = tested on: NCI-H23; assay: Growth inhibition of human NCI-H23 cells after 48 hrs by sulforhodamine B assay; assay type: functional; settings: NCI-H23, 48 h; how it was run: as §1
[9] = tested on: T47D; assay: Growth inhibition of human T47D cells after 48 hrs by sulforhodamine B assay; assay type: functional; how it was run: as §1
[10] = tested on: A-375; assay: Cell cycle arrest in human A375 cells assessed as accumulation at sub-G0 phase at 0.5 uM after 24 hrs using propidium iodide staining by flow cytometry; assay type: functional; how it was run: as §3
[11] = tested on: OVCAR-4; assay: Growth inhibition of human OVCAR4 cells after 48 hrs by sulforhodamine B assay; assay type: functional; settings: OVCAR-4, 48 h; how it was run: as §1
[12] = tested on: SW-620; assay: Growth inhibition of human SW620 cells after 48 hrs by sulforhodamine B assay; assay type: functional; settings: SW-620, 48 h; how it was run: as §1
[13] = tested on: COLO 205; assay: Growth inhibition of human COLO205 cells after 48 hrs by sulforhodamine B assay; assay type: functional; settings: COLO 205, 48 h
How it was run: (§4)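 Dose–response in each cell line over at least five concentrations at 10-fold dilutions, with 48 h continuous exposure and sulforhodamine B read-out.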

[14] = tested on: A-375; assay: Cell cycle arrest in human A375 cells assessed as accumulation at G1 phase at 1 uM after 24 hrs using propidium iodide staining by flow cytometry; assay type: functional; how it was run: as §3
[15] = tested on: EKVX; assay: Growth inhibition of human EKVX cells after 48 hrs by sulforhodamine B assay; assay type: functional; how it was run: as §4
[16] = tested on: A-375; assay: Cell cycle arrest in human A375 cells assessed as accumulation at G2/M phase at 0.5 uM after 24 hrs using propidium iodide staining by flow cytometry; assay type: functional; how it was run: as §3
[17] = tested on: SR; assay: Growth inhibition of human SR cells after 48 hrs by sulforhodamine B assay; assay type: functional; how it was run: as §1
[18] = tested on: TK-10; assay: Growth inhibition of human TK10 cells after 48 hrs by sulforhodamine B assay; assay type: functional; settings: TK-10, 48 h; how it was run: as §1
[19] = tested on: A-375; assay: Cell cycle arrest in human A375 cells assessed as accumulation at G0 phase at 1 uM after 24 hrs using propidium iodide staining by flow cytometry; assay type: functional; how it was run: as §3
[20] = tested on: HT-29; assay: Antitumor activity against human HT-29 cells xenografted in SCID mouse assessed as reduction tumor volume at 15 mg/kg, ip measured on day 9; assay type: functional; settings: route intraperitoneal; how it was run: as §2
[21] = tested on: 786-0; assay: Growth inhibition of human 786-0 cells after 48 hrs by sulforhodamine B assay; assay type: functional; settings: 786-0, 48 h; how it was run: as §4
[22] = tested on: HT-29; assay: Antitumor activity against human HT-29 cells xenografted in SCID mouse assessed as reduction tumor volume at 15 mg/kg, ip measured on day 14; assay type: functional; settings: route intraperitoneal; how it was run: as §2
[23] = tested on: HT-29; assay: Antitumor activity against human HT-29 cells xenografted in SCID mouse assessed as reduction tumor volume at 30 mg/kg, ip measured on day 21; assay type: functional; settings: route intraperitoneal; how it was run: as §2
[24] = tested on: HT-29; assay: Antitumor activity against human HT-29 cells xenografted in SCID mouse assessed as reduction tumor volume at 15 mg/kg, ip measured on day 32; assay type: functional; settings: route intraperitoneal; how it was run: as §2
[25] = tested on: A-375; assay: Cell cycle arrest in human A375 cells assessed as accumulation at G0/G1 phase at 1 uM after 24 hrs using propidium iodide staining by flow cytometry; assay type: functional; how it was run: as §3
[26] = tested on: DU-145; assay: Growth inhibition of human DU145 cells after 48 hrs by sulforhodamine B assay; assay type: functional; settings: DU-145, 48 h; how it was run: as §4
[27] = tested on: A-375; assay: Cell cycle arrest in human A375 cells assessed as accumulation at G2/M phase at 2 uM after 24 hrs using propidium iodide staining by flow cytometry; assay type: functional; how it was run: as §3
[28] = tested on: HCT-15; assay: Growth inhibition of human HCT15 cells after 48 hrs by sulforhodamine B assay; assay type: functional; settings: HCT-15, 48 h; how it was run: as §1
[29] = tested on: KM12; assay: Growth inhibition of human KM12 cells after 48 hrs by sulforhodamine B assay; assay type: functional; settings: KM12, 48 h; how it was run: as §1
[30] = tested on: A549; assay: Growth inhibition of human A549 cells after 48 hrs by sulforhodamine B assay; assay type: functional; settings: A549, 48 h; how it was run: as §4
[31] = tested on: SN12C; assay: Growth inhibition of human SN12C cells after 48 hrs by sulforhodamine B assay; assay type: functional; how it was run: as §1
[32] = tested on: Calf thymus DNA; assay: Binding affinity to calf thymus duplex-form DNA assessed as melting temperature at 1:5 compound/DNA ratio after 18 hrs; assay type: nucleic-acid assay; settings: Bos taurus
[33] = tested on: HT-29; assay: Antitumor activity against human HT-29 cells xenografted in SCID mouse assessed as reduction tumor volume at 15 mg/kg, ip measured on day 17; assay type: functional; settings: route intraperitoneal; how it was run: as §2
[34] = tested on: HT-29; assay: Antitumor activity against human HT-29 cells xenografted in SCID mouse assessed as reduction tumor volume at 30 mg/kg, ip measured on day 14; assay type: functional; settings: route intraperitoneal; how it was run: as §2
[35] = tested on: HT-29; assay: Antitumor activity against human HT-29 cells xenografted in SCID mouse assessed as reduction tumor volume at 30 mg/kg, ip measured on day 17; assay type: functional; settings: route intraperitoneal; how it was run: as §2
[36] = tested on: SF-539; assay: Growth inhibition of human SF539 cells after 48 hrs by sulforhodamine B assay; assay type: functional; settings: SF-539, 48 h; how it was run: as §1

Compound: COc1cc(-c2nc3ccccc3s2)ccc1OCCCCCOc1cc2c(cc1OC)C(=O)N1CCC[C@H]1C=N2
- Activity [1]: Dose-dependent effect
- GI50 [2]: 0.186 µM
- GI50 [3]: 0.214 µM
- GI50 [4]: 0.0813 µM
- T/C [5]: 0.78%
- Activity [6]: Dose-dependent effect
- Activity [7]: 20.32%
- GI50 [8]: 0.0617 µM
- GI50 [9]: 0.0141 µM
- Activity [10]: 2.13%
- GI50 [11]: 0.288 µM
- GI50 [12]: 0.0562 µM
- GI50 [13]: 0.0603 µM
- Activity [14]: 61.56%
- GI50 [15]: 0.204 µM
- Activity [16]: 15.96%
- GI50 [17]: 0.0174 µM
- GI50 [18]: 0.331 µM
- Activity [19]: 2.7%
- T/C [20]: 0.49%
- GI50 [21]: 0.0275 µM
- T/C [22]: 0.58% and 0.3%
- T/C [23]: 0.58%
- T/C [24]: 0.76% and 0.16%
- Activity [25]: 64.26%
- GI50 [26]: 0.0339 µM
- Activity [27]: 3.1%
- GI50 [28]: 0.224 µM
- GI50 [29]: 0.166 µM
- GI50 [30]: 0.24 µM
- GI50 [31]: 0.2 µM
- ΔTm [32]: 6.3 °C
- T/C [33]: 0.65% and 0.28%
- T/C [34]: 0.66%
- T/C [35]: 0.81%
- GI50 [36]: 0.0398 µM

Compound: COc1cc2c(cc1OCCCCC(=O)Nc1ccc(-c3nc4ccccc4s3)cc1)N=C[C@@H]1CCCN1C2=O
- GI50 [2]: 1.74 µM
- GI50 [3]: 2.88 µM
- GI50 [4]: 1.74 µM
- GI50 [9]: 1.95 µM
- GI50 [11]: 2.82 µM
- GI50 [12]: 1.62 µM
- GI50 [13]: 1.7 µM
- GI50 [15]: 2.45 µM
- GI50 [17]: 0.55 µM
- GI50 [18]: 3.24 µM
- GI50 [21]: 1.55 µM
- Activity [27]: 5.41%
- GI50 [28]: 2.82 µM
- GI50 [29]: 2.95 µM
- GI50 [30]: 3.39 µM
- GI50 [31]: 2.82 µM
- ΔTm [32]: 0.5 °C
- GI50 [36]: 1.58 µM

Compound: COc1cc(-c2nc3ccccc3s2)ccc1OCCCCOc1cc2c(cc1OC)C(=O)N1CCC[C@H]1C=N2
- Activity [1]: Dose-dependent effect
- GI50 [2]: 2.19 µM
- GI50 [3]: 2.4 µM
- GI50 [4]: 1.12 µM
- GI50 [8]: 1.48 µM
- GI50 [9]: 0.257 µM
- GI50 [11]: 1.62 µM
- GI50 [12]: 0.794 µM
- GI50 [13]: 0.692 µM
- GI50 [15]: 1.74 µM
- GI50 [17]: 0.295 µM
- GI50 [18]: 1.51 µM
- GI50 [21]: 0.891 µM
- GI50 [26]: 0.302 µM
- Activity [27]: 4.45%
- GI50 [28]: 1.32 µM
- GI50 [29]: 1.02 µM
- GI50 [30]: 2.69 µM
- GI50 [31]: 0.955 µM
- ΔTm [32]: 0.5 °C
- GI50 [36]: 0.537 µM
